# Assay results of several laboratories.
# Protocols differ between the studies behind these lines.
# Read-out: cell growth or viability
SMILES,cell line,method,tested at,time,quantity,result
N#C[Se]Cc1cc(=O)oc2cc(O)ccc12,T47D,SRB,,,GI50,35000 nM
N.N.[Cl][Pt][Cl],JVM-3,ATP luminescence,10 µM,72 h,inhibition,100%
Cc1ncsc1-c1ccc([C@H](C)NC(=O)[C@@H]2C[C@@H](O)CN2C(=O)[C@@H](c2cc(N3CCC(CN4CCC(OC5CC(Oc6cc(N7C8CCC7CN(c7cc(-c9ccccc9O)nnc7N)C8)ccn6)C5)CC4)CC3)no2)C(C)C)cc1 (stereo partly shown),LNCaP,ATP luminescence,,7 days,IC50,3.2 nM
COC(=O)c1cc(C(C)=NNc2nc(-c3ccc(S(=O)(=O)F)cc3)cs2)ccc1O,T47D,MTT,,96 h,IC50,26300 nM
O=[N+]([O-])c1ccc(NCCCCCCN=C=S)c2nonc12,T47D,MTT,,24 h,IC50,1200 nM
O=C1c2ccccc2-c2c3c(cc4ccnc1c24)OCO3,T47D,MTT,,75 h,IC50,15900 nM
CC(=O)c1c(C)c2cnc(Nc3ccc(C4CCN(CCS(C)(=O)=O)CC4)cn3)nc2n(C2CCCC2)c1=O,T47D,ATP luminescence,,72 h,IC50,177 nM
C[S+]([O-])CCCCN=C=S (stereo not shown),T47D,MTT,,24 h,IC50,30400 nM
Cc1cc(=O)oc2cc(OCCCC[Se]C#N)ccc12,MIA PaCa-2,SRB,,,GI50,2600 nM
CC[C@@]1(O)C(=O)OCc2c1cc1n(c2=O)Cc2cc3ccccc3nc2-1,MIA PaCa-2,SRB,,48 h,IC50,151 nM
